From publication PMC10975593 (ACS Omega, 2024)
pIC50: −log10 of the molar value.

Key:
[1] = tested on: MCF-7 and A549 cancer cell lines; assay: MTT assay, range over both cell lines; type: cell-based; details: read-out: IC50 values, range
Outline: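 A549 in DMEM and MCF-7 in RPMI, each with 10% heat-inactivated FBS, 1% penicillin/streptomycin and 2 mmol/L glutamine at 37 °C, 5% CO2. Seeded at 2000 (A549) or 10,000 (MCF-7) cells/well and attached 24 h. Then 72 h with test compound at varying concentrations. MTT (5 mg/mL stock) added for 4 h at 37 °C, formazan dissolved in DMSO, absorbance read at 450/540 nm. Triplicates in three separate experiments.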

Fibro cell line = assay: % inhibition on normal cell line; type: cell-based
NCI 60 cell line panel = assay: NCI 60-cell line inhibition, range over panel; type: cell-based; details: Homo sapiens
MCF-7 = assay: NCI 60-cell line screen; type: cell-based, human
MDA-MB-468 = assay: NCI 60-cell line screen; type: cell-based, human
T-47D = assay: NCI 60-cell line screen; type: cell-based, human
Outline: (§1)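 Test compounds were submitted to the National Cancer Institute and run under NCI's standard 60-cell-line protocols. Read-outs were taken from percent-growth versus log-concentration curves.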

SF-268 = assay: NCI 60-cell line screen; type: cell-based, human
Outline: as §1

SF-295 = assay: NCI 60-cell line screen; type: cell-based, human
Outline: as §1

U251 = assay: NCI 60-cell line screen; type: cell-based, human
Outline: as §1

HCT-116 = assay: NCI 60-cell line screen; type: cell-based, human
CCRF-CEM = assay: NCI 60-cell line screen; type: cell-based, human
LOX IMVI = assay: NCI 60-cell line screen; type: cell-based, human
SK-MEL-2 = assay: NCI 60-cell line screen; type: cell-based, human
Outline: as §1

SK-MEL-28 = assay: NCI 60-cell line screen; type: cell-based, human
Outline: as §1

A549/ATCC = assay: NCI 60-cell line screen; type: cell-based, human
NCI-H226 = assay: NCI 60-cell line screen; type: cell-based, human
NCI-H23 = assay: NCI 60-cell line screen; type: cell-based, human
NCI-H322M = assay: NCI 60-cell line screen; type: cell-based, human
NCI/ADR-RES = assay: NCI 60-cell line screen; type: cell-based, human
DU-145 = assay: NCI 60-cell line screen; type: cell-based, human
786-0 = assay: NCI 60-cell line screen; type: cell-based, human
ACHN = assay: NCI 60-cell line screen; type: cell-based, human
CAKI-1 = assay: NCI 60-cell line screen; type: cell-based, human
SN12C = assay: NCI 60-cell line screen; type: cell-based, human
Outline: as §1

UO-31 = assay: NCI 60-cell line screen; type: cell-based, human
Outline: as §1

HL-60(TB) = assay: cells; details: Homo sapiens

## O=C(CNc1ccc([N+](=O)[O-])cc1)Nc1nc2ccccc2s1 [OMS5, N-(1,3-benzothiazol-2-yl)-2-(4-nitroanilino)acetamide]
[1]
  pIC50: 4.21 to 4.66
Fibro cell line; read-out: %inhibition at 10 μM
  inhibition at 10 µM: 57.9%
Fibro cell line; read-out: %inhibition at 100 μM
  inhibition at 100 µM: 67.1%
NCI 60 cell line panel; read-out: GI50, range over cell lines
  GI50: 360 to 2300 nM
NCI 60 cell line panel; read-out: IC50, range over cell lines
  pIC50: 4.92 to 6.36
MCF-7; Homo sapiens, MCF7
  GI50: 400 nM
  pIC50: 6.30
MCF-7; Homo sapiens, MCF7, read-out: LC50
  CC50: 74100 nM
MCF-7; MCF-7, breast cancer
  TGI: 10000 nM
MDA-MB-468; Homo sapiens, MDA-MB-468
  GI50: 400 nM
  pIC50: 5.74
MDA-MB-468; Homo sapiens, MDA-MB-468, read-out: LC50
  CC50: 5300 nM
MDA-MB-468; MDA-MB-468, breast cancer
  TGI: 1800 nM
T-47D; Homo sapiens, T47D
  GI50: 1000 nM
  pIC50: 5.34
T-47D; Homo sapiens, T47D, read-out: LC50
  CC50: 74100 nM
T-47D; T-47D, breast cancer
  TGI: 4600 nM
SF-268; Homo sapiens, SF-268
  GI50: 1300 nM
  pIC50: 5.46
SF-268; Homo sapiens, SF-268, read-out: LC50
  CC50: 51300 nM
SF-268; SF-268, CNS cancer
  TGI: 6600 nM
SF-295; Homo sapiens, SF-295
  GI50: 700 nM
  pIC50: 5.85
SF-295; Homo sapiens, SF-295, read-out: LC50
  CC50: 24000 nM
SF-295; SF-295, CNS cancer
  TGI: 4400 nM
U251; Homo sapiens, U-251
  GI50: 900 nM
  pIC50: 5.77
U251; Homo sapiens, U-251, read-out: LC50
  CC50: 41700 nM
U251; U251, CNS cancer
  TGI: 12000 nM
HCT-116; HCT-116, colon cancer
  TGI: 11000 nM
HCT-116; Homo sapiens, HCT-116
  GI50: 400 nM
  pIC50: 6.40
HCT-116; Homo sapiens, HCT-116, read-out: LC50
  CC50: 45700 nM
CCRF-CEM; Homo sapiens
  GI50: 900 nM
  pIC50: 5.64
CCRF-CEM; Homo sapiens, read-out: LC50
  CC50: > 100000 nM
CCRF-CEM; leukemia
  TGI: 50000 nM
LOX IMVI; Homo sapiens
  GI50: 600 nM
  pIC50: 6.00
LOX IMVI; Homo sapiens, read-out: LC50
  CC50: 8700 nM
LOX IMVI; melanoma
  TGI: 2600 nM
SK-MEL-2; Homo sapiens, SK-MEL-2
  GI50: 1300 nM
  pIC50: 5.52
SK-MEL-2; Homo sapiens, SK-MEL-2, read-out: LC50
  CC50: 6300 nM
SK-MEL-2; SK-MEL-2, melanoma
  TGI: 2800 nM
SK-MEL-28; Homo sapiens, SK-MEL-28
  GI50: 1600 nM
  pIC50: 5.52
SK-MEL-28; Homo sapiens, SK-MEL-28, read-out: LC50
  CC50: 6900 nM
SK-MEL-28; SK-MEL-28, melanoma
  TGI: 3300 nM
A549/ATCC; A549/ATCC, non-small cell lung cancer
  TGI: 28000 nM
A549/ATCC; Homo sapiens, A549
  GI50: 800 nM
  pIC50: 5.82
A549/ATCC; Homo sapiens, A549, read-out: LC50
  CC50: > 100000 nM
NCI-H226; Homo sapiens, NCI-H226
  GI50: 600 nM
  pIC50: 5.52
NCI-H226; Homo sapiens, NCI-H226, read-out: LC50
  CC50: > 100000 nM
NCI-H226; NCI-H226, non-small cell lung cancer
  TGI: 4900 nM
NCI-H23; Homo sapiens, NCI-H23
  GI50: 1000 nM
  pIC50: 5.68
NCI-H23; Homo sapiens, NCI-H23, read-out: LC50
  CC50: 7800 nM
NCI-H23; NCI-H23, non-small cell lung cancer
  TGI: 2800 nM
NCI-H322M; Homo sapiens
  GI50: 1100 nM
  pIC50: 5.60
NCI-H322M; Homo sapiens, read-out: LC50
  CC50: 28800 nM
NCI-H322M; non-small cell lung cancer
  TGI: 4100 nM
NCI/ADR-RES; Homo sapiens
  GI50: 600 nM
  pIC50: 5.89
NCI/ADR-RES; Homo sapiens, read-out: LC50
  CC50: 53700 nM
NCI/ADR-RES; ovarian cancer
  TGI: 4600 nM
DU-145; DU-145, prostate cancer
  TGI: 12000 nM
DU-145; Homo sapiens, DU-145
  GI50: 800 nM
  pIC50: 5.74
DU-145; Homo sapiens, DU-145, read-out: LC50
  CC50: 52500 nM
786-0; 786-0, renal cancer
  TGI: 12000 nM
786-0; Homo sapiens, 786-0
  GI50: 500 nM
  pIC50: 6.05
786-0; Homo sapiens, 786-0, read-out: LC50
  CC50: 43700 nM
ACHN; Homo sapiens
  GI50: 400 nM
  pIC50: 6.10
ACHN; Homo sapiens, read-out: LC50
  CC50: 33100 nM
ACHN; renal cancer
  TGI: 8500 nM
CAKI-1; CAKI-1, renal cancer
  TGI: 9500 nM
CAKI-1; Homo sapiens, CAKI-1
  GI50: 400 nM
  pIC50: 6.05
CAKI-1; Homo sapiens, CAKI-1, read-out: LC50
  CC50: 32400 nM
SN12C; Homo sapiens
  GI50: 600 nM
  pIC50: 5.82
SN12C; Homo sapiens, read-out: LC50
  CC50: 57500 nM
SN12C; renal cancer
  TGI: 4900 nM
UO-31; Homo sapiens, UO-31
  GI50: 500 nM
  pIC50: 5.89
UO-31; Homo sapiens, UO-31, read-out: LC50
  CC50: 26900 nM
UO-31; UO-31, renal cancer
  TGI: 3800 nM
HL-60(TB); HL-60
  GI50: 800 nM
  pIC50: 5.60
HL-60(TB); HL-60, read-out: LC50
  CC50: > 100000 nM
